Assay results reported in ChEMBL document CHEMBL1149565, “Identification of a novel series of benzimidazoles as potent and selective antagonists of the human melanocortin-4 receptor” (Bioorg Med Chem Lett, 2007).
Activity calls are given as the source filed them. The rule behind the calls is not given here.

Legend:
Melanocortin receptor 4 [1] = molecular target: T1, Melanocortin receptor 4 (Homo sapiens, UniProt P32245); test: Displacement of [125I]NDP-alphaMSH from human melanocortin 4 receptor expressed in CHOK1 cells; format: cell-based, CHO-K1
T1 sequence (P32245 whole entry): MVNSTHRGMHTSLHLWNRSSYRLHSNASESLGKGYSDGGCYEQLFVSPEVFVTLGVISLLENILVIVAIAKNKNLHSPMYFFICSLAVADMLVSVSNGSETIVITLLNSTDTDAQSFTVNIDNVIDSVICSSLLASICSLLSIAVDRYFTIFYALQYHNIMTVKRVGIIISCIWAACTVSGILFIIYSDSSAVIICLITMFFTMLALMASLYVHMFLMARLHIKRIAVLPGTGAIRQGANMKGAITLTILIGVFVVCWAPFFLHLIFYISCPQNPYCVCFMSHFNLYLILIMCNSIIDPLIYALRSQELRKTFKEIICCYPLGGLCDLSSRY
Outline: (§1)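 Membranes from CHO-K1 cells stably expressing human MC1, MC3, MC4 or MC5 receptor, 1–10 µg protein/well, in 50 mM Tris-HCl pH 7.4 with 0.2% BSA, 5 mM MgCl2, 1 mM CaCl2, 0.1 mg/mL bacitracin. Incubated with increasing test compound and 0.1–0.3 nM [125I]NDP-α-MSH, 90–120 min at 37 °C depending on subtype. Filtration on PEI-presoaked GF/C filters, cold buffer washes, radioactivity counted; nonlinear regression; three independent measurements.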

[2] = Half life in Sprague-Dawley rat at 4.5 umol/kg, iv; format: ADME, organism-based; details: in vivo
Outline: (§2)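 Fed male Sprague–Dawley rats, three per time point, given 4.5 µmol/kg intravenously via penile vein in 1 ml/kg 10% DMA/90% propanediol. Under deep isoflurane anaesthesia, blood taken from vena cava at 1, 15, 30, 60, 90 and 120 min, centrifuged 2000g, 15 min, 4 °C. Plasma and brain levels measured; brain/blood ratio from AUC.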

Melanocortin receptor 5 = Melanocortin receptor 5 (Homo sapiens, UniProt P33032); test: Displacement of [125I]NDP-alphaMSH from human melanocortin 5 receptor expressed in CHOK1 cells; format: cell-based, CHO-K1; outline: as §1
Chain of Melanocortin receptor 5 (P33032 whole entry): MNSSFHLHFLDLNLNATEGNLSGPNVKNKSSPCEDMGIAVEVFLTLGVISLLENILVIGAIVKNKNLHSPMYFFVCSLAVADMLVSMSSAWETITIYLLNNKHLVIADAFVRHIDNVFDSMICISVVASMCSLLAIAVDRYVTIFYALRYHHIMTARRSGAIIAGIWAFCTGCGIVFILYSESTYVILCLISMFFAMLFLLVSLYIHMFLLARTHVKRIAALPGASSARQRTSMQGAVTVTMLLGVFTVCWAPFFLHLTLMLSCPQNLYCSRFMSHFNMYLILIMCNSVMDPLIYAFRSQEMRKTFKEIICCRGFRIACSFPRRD

[3] = molecular target: Melanocyte-stimulating hormone receptor (Homo sapiens, UniProt Q01726); test: Displacement of [125I]NDP-alphaMSH from human melanocortin 1 receptor expressed in CHOK1 cells; format: cell-based, CHO-K1; outline: as §1
Chain of Melanocyte-stimulating hormone receptor (Q01726 whole entry): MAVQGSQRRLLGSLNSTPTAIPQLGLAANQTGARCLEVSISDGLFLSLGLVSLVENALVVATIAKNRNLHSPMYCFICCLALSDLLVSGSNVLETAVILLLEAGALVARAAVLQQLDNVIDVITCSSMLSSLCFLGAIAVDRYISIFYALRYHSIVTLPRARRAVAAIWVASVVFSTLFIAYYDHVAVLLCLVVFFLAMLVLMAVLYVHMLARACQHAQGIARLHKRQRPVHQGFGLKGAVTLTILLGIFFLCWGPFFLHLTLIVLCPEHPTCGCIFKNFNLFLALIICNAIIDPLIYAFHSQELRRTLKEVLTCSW

Melanocortin receptor 4 [4] = molecular target: T1, Melanocortin receptor 4; test: Antagonist activity at human melanocortin 4 receptor expressed in CHOK1 cells assessed as inhibition of NDP-alpha-MSH-stimulated cAMP production; format: functional, cell-based; details: CHO-K1
Outline: (§3)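 CHO-K1 cells stably expressing human MC4 receptor, suspended in RPMI 1640 with 0.5 mM IBMX and 0.2% protein cocktail, 7000 cells/well on anti-cAMP antibody-coated electrode plates. NDP-α-MSH concentration–response run with increasing test compound concentrations (agonist check at 10 µM alone), 40 min at 37 °C. Cells lysed, 2.5 nM ruthenium-labelled cAMP added, 90 min, then electrochemiluminescence read-out. Nonlinear regression; KB by Schild regression, logarithmic mean of three independent measurements.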

[5] = Ratio of drug level in brain to blood in Sprague-Dawley rat at 4.5 umol/kg, iv; format: ADME, tissue-based; details: read-out: Ratio AUC; outline: as §2
Melanocortin receptor 4 [6] = molecular target: T1, Melanocortin receptor 4; test: Agonist activity at human melanocortin 4 receptor expressed in CHOK1 cells assessed as stimulation of cAMP production at 10 uM; format: functional, cell-based; details: CHO-K1; outline: as §3
Melanocortin receptor 3 = Melanocortin receptor 3 (Homo sapiens, UniProt P41968); test: Displacement of [125I]NDP-alphaMSH from human melanocortin 3 receptor expressed in CHOK1 cells; format: cell-based, CHO-K1; outline: as §1
Chain of Melanocortin receptor 3 (P41968 whole entry): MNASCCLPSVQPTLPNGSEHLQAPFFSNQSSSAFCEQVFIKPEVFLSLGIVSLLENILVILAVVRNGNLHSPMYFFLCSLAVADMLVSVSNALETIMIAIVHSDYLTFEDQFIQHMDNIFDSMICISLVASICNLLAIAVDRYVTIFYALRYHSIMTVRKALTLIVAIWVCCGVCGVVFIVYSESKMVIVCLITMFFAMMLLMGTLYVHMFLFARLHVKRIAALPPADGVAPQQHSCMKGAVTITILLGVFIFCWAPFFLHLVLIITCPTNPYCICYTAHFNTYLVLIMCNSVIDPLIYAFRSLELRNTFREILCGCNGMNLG

[7] = molecular target: Melanocortin receptor (M3 and M4) (Homo sapiens) (UniProt P32245+P41968); test: Selectivity for human MC4R over human MC3R; format: protein assay

Row | Structure (SMILES) | Ki (Melanocortin receptor 4 [1]; read-out: Ki) [nM] | also measured
1 | CC(=O)c1ccc(Nc2nc3ccc(C(=O)N(CCC(C)C)CCC(C)C)cc3n2CCCN(C)C)cc1 | 12 | –
2 | CCC(=O)c1ccc(Nc2nc3ccc(C(=O)N(CCC(C)C)CCC(C)C)cc3n2CCCN2CCCCC2)cc1 | 2.7 | –
3 | CC(=O)c1ccc(Nc2nc3ccc(C(=O)N(CCC(C)C)CCC(C)C)cc3n2CCN)cc1 | 220 | –
4 | CC(C)CCN(CCC(C)C)C(=O)c1ccc2nc(Nc3ccc(Br)cc3)n(CCCN3CCCCC3)c2c1 | 7.5 | –
5 | CC(C)CCN(CCC(C)C)C(=O)c1ccc2nc(Nc3ccc(-c4ccccc4)cc3)n(CCCN3CCCCC3)c2c1 | 5.2 | –
6 | CC(C)CCN(CCC(C)C)C(=O)c1ccc2nc(Nc3cccc4[nH]ccc34)n(CCCN3CCCCC3)c2c1 | 14 | –
7 | CC(=O)c1ccc(Nc2nc3ccc(C(=O)N(CCC(C)C)CCC(C)C)cc3n2CCCN2CCCCC2)cc1 | 2 | half-life [2]: 5 h; Ki (Melanocortin receptor 5): 2200 nM; Ki [3]: 5200 nM; Kb (Melanocortin receptor 4 [4]): 77 nM; Kp [5]: 2.9; Activity (Melanocortin receptor 4 [6]): inactive; Ki (Melanocortin receptor 3): 400 nM
8 | CC(=O)c1ccc(CNc2nc3ccc(C(=O)N(CCC(C)C)CCC(C)C)cc3n2CCCN2CCCCC2)cc1 | 5.8 | –
9 | CC(=O)c1ccc(Nc2nc3ccc(C(=O)N(CCC(C)C)CCC(C)C)cc3n2CCCO)cc1 | 2300 | –
10 | CNC(=O)c1ccc(Nc2nc3ccc(C(=O)N(CCC(C)C)CCC(C)C)cc3n2CCCN2CCCCC2)cc1 | 3.3 | Ki (Melanocortin receptor 5): 880 nM; Ki [3]: 9300 nM; Kb (Melanocortin receptor 4 [4]): 3.2 nM; Fold change [7]: 40; Activity (Melanocortin receptor 4 [6]): inactive; Ki (Melanocortin receptor 3): 130 nM
11 | CCCCCN(CCCCC)C(=O)c1ccc2nc(Nc3cc(OC)c(OC)c(OC)c3)n(CCCN)c2c1 | 640 | –
12 | CC(C)CCN(CCC(C)C)C(=O)c1ccc2nc(Nc3ccsc3)n(CCCN3CCCCC3)c2c1 | 33 | –
13 | COc1ccc(Cc2nc3ccc(C(=O)N(CCC(C)C)CCC(C)C)cc3n2CCCN2CCCCC2)cc1 | 28 | –
14 | CC(C)CCN(CCC(C)C)C(=O)c1ccc2nc(Nc3ccc(C(N)=O)cc3)n(CCCN3CCCCC3)c2c1 | 6.5 | –
15 | CC(=O)NCCNc1nc2ccc(C(=O)N(CCC(C)C)CCC(C)C)cc2n1CCCN1CCCCC1 | 31 | –
16 | CC(=O)c1ccc(Cc2nc3ccc(C(=O)N(CCC(C)C)CCC(C)C)cc3n2CCCN2CCCCC2)cc1 | 3.9 | Ki (Melanocortin receptor 5): 5900 nM; Ki [3]: > 10000 nM; Kb (Melanocortin receptor 4 [4]): 14 nM; Activity (Melanocortin receptor 4 [6]): inactive; Ki (Melanocortin receptor 3): 4500 nM
17 | CC(=O)c1ccc(Nc2nc3ccc(C(=O)N(CC(C)C)CC(C)C)cc3n2CCCN)cc1 | 770 | –
18 | CC(C)CCN(CCC(C)C)C(=O)c1ccc2nc(-c3cn(C)c4ccccc34)n(CCCN3CCCCC3)c2c1 | 3.2 | –
19 | CC(C)CCN(CCC(C)C)C(=O)c1ccc2nc(-c3c[nH]c4ccccc34)n(CCCN3CCCCC3)c2c1 | 7 | –
20 | CC(C)CCN(CCC(C)C)C(=O)c1ccc2nc(Nc3ccccc3)n(CCCN3CCCCC3)c2c1 | 7.3 | –
21 | CC(C)CCN(CCC(C)C)C(=O)c1ccc2nc(-c3cc4ccccc4s3)n(CCCN3CCCCC3)c2c1 | 2.9 | –
22 | CNCCCn1c(Nc2ccc(C(C)=O)cc2)nc2ccc(C(=O)N(CCC(C)C)CCC(C)C)cc21 | 51 | –
23 | CCCN(CCC)C(=O)c1ccc2nc(Nc3cc(OC)c(OC)c(OC)c3)n(CCCN)c2c1 | 17000 | Ki (Melanocortin receptor 4 [1]; read-out: Log Ki (converted)): 17800 nM
24 | COC(=O)c1ccc(Nc2nc3ccc(C(=O)N(CCC(C)C)CCC(C)C)cc3n2CCCN2CCCCC2)cc1 | 0.9 | –
25 | COCCNc1nc2ccc(C(=O)N(CCC(C)C)CCC(C)C)cc2n1CCCN1CCCCC1 | 78 | –
26 | CC(=O)c1ccc(Nc2nc3ccc(C(=O)N(CCC(C)C)CCC(C)C)cc3n2CCCCN)cc1 | 130 | –
27 | CC(C)CCN(CCC(C)C)C(=O)c1ccc2nc(Nc3ccc(F)cc3)n(CCCN3CCCCC3)c2c1 | 8.3 | –

Row | Structure (SMILES) | Ki (Melanocortin receptor 4 [1]; read-out: Ki) [nM] | also measured
28 | CC(C)CCN(CCC(C)C)C(=O)c1ccc2nc(Nc3ccc(C(=O)c4ccccc4)cc3)n(CCCN3CCCCC3)c2c1 | 1.7 | –
29 | COc1ccc(-c2nc3ccc(C(=O)N(CCC(C)C)CCC(C)C)cc3n2CCCN2CCCCC2)cc1 | 37 | –
30 | CC(=O)c1ccc(Nc2nc3ccc(C(=O)N(CCC(C)C)CCC(C)C)cc3n2CCCN)cc1 | 60 | –
31 | CC(C)CCN(CCC(C)C)C(=O)c1ccc2nc(Nc3cccnc3)n(CCCN3CCCCC3)c2c1 | 4.2 | –
32 | CC(=O)c1ccc(Nc2nc3ccc(C(=O)N(CCC(C)C)CCC(C)C)cc3n2C2CCN(C)CC2)cc1 | 50 | –
33 | CC(=O)c1ccc(Nc2nc3ccc(C(=O)N(CCC(C)C)CCC(C)C)cc3n2CCCN2CCCC2)cc1 | 4.9 | –
34 | CC(C)CCN(CCC(C)C)C(=O)c1ccc2nc(Nc3ccc([N+](=O)[O-])cc3)n(CCCN3CCCCC3)c2c1 | 2.2 | –
35 | CC(=O)c1ccc(-c2nc3ccc(C(=O)N(CCC(C)C)CCC(C)C)cc3n2CCCN2CCCCC2)cc1 | 20 | –
36 | COC(=O)c1ccc(-c2nc3ccc(C(=O)N(CCC(C)C)CCC(C)C)cc3n2CCCN2CCCCC2)cc1 | 45 | –
37 | CC(=O)c1ccc(Nc2nc3ccc(C(=O)N(CCC(C)C)CCC(C)C)cc3n2CCCN2CCN(C)CC2)cc1 | 45 | –
38 | CC(C)CCN(CCC(C)C)C(=O)c1ccc2nc(Nc3ccc(Cl)cc3)n(CCCN3CCCCC3)c2c1 | 8.8 | –
39 | CC(=O)c1cccc(Nc2nc3ccc(C(=O)N(CCC(C)C)CCC(C)C)cc3n2CCCN2CCCCC2)c1 | 4.5 | –
40 | CC(=O)c1ccc(Nc2nc3ccc(C(=O)N(CCC(C)C)CCC(C)C)cc3n2CCCNC(=O)OC(C)(C)C)cc1 | > 10000 | Ki (Melanocortin receptor 4 [1]; read-out: Log Ki (converted)): 85100 nM
41 | CC(=O)c1ccc(Nc2nc3ccc(C(=O)N(CCC(C)C)CCC(C)C)cc3n2CCCN2CCOCC2)cc1 | 33 | –
42 | CC(=O)c1ccccc1Nc1nc2ccc(C(=O)N(CCC(C)C)CCC(C)C)cc2n1CCCN1CCCCC1 | 110 | –
43 | CCN(CC)CCCn1c(Nc2ccc(C(C)=O)cc2)nc2ccc(C(=O)N(CCC(C)C)CCC(C)C)cc21 | 7.9 | –
44 | CC(C)CCN(CCC(C)C)C(=O)c1ccc2nc(NCc3ccccc3)n(CCCN3CCCCC3)c2c1 | 18 | –
45 | COc1ccc(Nc2nc3ccc(C(=O)N(CCC(C)C)CCC(C)C)cc3n2CCCN2CCCCC2)cc1 | 5 | –
46 | COc1ccc(C(=O)c2nc3ccc(C(=O)N(CCC(C)C)CCC(C)C)cc3n2CCCN2CCCCC2)cc1 | 0.96 | Ki (Melanocortin receptor 5): 1600 nM; Ki [3]: 7500 nM; Kb (Melanocortin receptor 4 [4]): 44 nM; Fold change [7]: 40; Activity (Melanocortin receptor 4 [6]): inactive; Ki (Melanocortin receptor 3): 540 nM
47 | CC(C)CCN(CCC(C)C)C(=O)c1ccc2nc(Nc3ccc(Oc4ccccc4)cc3)n(CCCN3CCCCC3)c2c1 | 2.1 | –
48 | CC(C)CCN(CCC(C)C)C(=O)c1ccc2nc(Nc3ccc(N4CCCCC4)cc3)n(CCCN3CCCCC3)c2c1 | 9.7 | –
49 | COc1cc(Nc2nc3ccc(C(=O)N(CCC(C)C)CCC(C)C)cc3n2CCCN)cc(OC)c1OC | 420 | –
50 | CCCCN(CCCC)C(=O)c1ccc2nc(Nc3cc(OC)c(OC)c(OC)c3)n(CCCN)c2c1 | 1000 | –
51 | CC(=O)Nc1ccc(Nc2nc3ccc(C(=O)N(CCC(C)C)CCC(C)C)cc3n2CCCN2CCCCC2)cc1 | 3.7 | –
52 | CC(=O)c1ccc(Nc2nc3ccc(C(=O)N(CCC(C)C)CCC(C)C)cc3n2CC(C)(C)CN(C)C)cc1 | 730 | –
53 | COc1cc(Nc2nc3ccc(C(=O)N(CC(C)C)CC(C)C)cc3n2CCCN)cc(OC)c1OC | 11000 | Ki (Melanocortin receptor 4 [1]; read-out: Log Ki (converted)): 11700 nM
